Experiments:
Format in all cases: functional
UO-31 = assay: Anticancer activity against human UO31 cells after 48 hrs by sulforhodamine B assay; conditions: UO-31, 48 h
How it was run: (§1)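 NCI 60-cell-line panel; cells grown in RPMI 1640 with 5% FBS and 2 mM L-glutamine, plated at 5000–40,000 cells/well and preincubated 24 h at 37 °C, 5% CO2. Compounds came from DMSO stocks diluted in medium with gentamicin and were tested at five final concentrations, 10^-4 to 10^-8 M, for 48 h. Cells were fixed with TCA, stained with SRB and read at 515 nm. GI50, TGI and LC50 were derived as log molar values.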

SF-539 = assay: Anticancer activity against human SF539 cells after 48 hrs by sulforhodamine B assay; conditions: SF-539, 48 h
How it was run: (§2)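 NCI 60-cell-line screen. Cells grown in RPMI 1640 with 5% FBS and 2 mM L-glutamine, plated at 5000–40,000 cells/well, and preincubated 24 h at 37 °C under 5% CO2. Compounds were taken from DMSO stocks and tested at five final concentrations, 10^-4 to 10^-8 M, for 48 h. Cells were TCA-fixed, stained with 0.4% SRB, and read at 515 nm. GI50, TGI and LC50 were derived as log molar values.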

SW-620 = assay: Anticancer activity against human SW620 cells after 48 hrs by sulforhodamine B assay; conditions: SW-620, 48 h; how it was run: as §1
MOLT-4 = assay: Anticancer activity against human MOLT4 cells after 48 hrs by sulforhodamine B assay; conditions: MOLT-4, 48 h; how it was run: as §2
MDA-MB-435 = assay: Anticancer activity against human MDA-MB-435 cells after 48 hrs by sulforhodamine B assay; conditions: MDA-MB-435, 48 h; how it was run: as §2
A498 = assay: Anticancer activity against human A498 cells after 48 hrs by sulforhodamine B assay; conditions: A498, 48 h; how it was run: as §2
RXF 393 = assay: Anticancer activity against human RXF393 cells after 48 hrs by sulforhodamine B assay; conditions: RXF 393, 48 h; how it was run: as §2
M14 = assay: Anticancer activity against human M14 cells after 48 hrs by sulforhodamine B assay; conditions: M14, 48 h; how it was run: as §2
HOP-62 = assay: Anticancer activity against human HOP62 cells after 48 hrs by sulforhodamine B assay; conditions: HOP-62, 48 h; how it was run: as §2
HCT-15 = assay: Anticancer activity against human HCT15 cells after 48 hrs by sulforhodamine B assay; conditions: HCT-15, 48 h; how it was run: as §2
K562 = assay: Anticancer activity against human K562 cells after 48 hrs by sulforhodamine B assay; conditions: K562, 48 h; how it was run: as §2
A549 = assay: Anticancer activity against human A549 cells after 48 hrs by sulforhodamine B assay; conditions: A549, 48 h; how it was run: as §2
SK-MEL-5 = assay: Anticancer activity against human SK-MEL-5 cells after 48 hrs by sulforhodamine B assay; conditions: SK-MEL-5, 48 h; how it was run: as §2
HCT-116 = assay: Anticancer activity against human HCT116 cells after 48 hrs by sulforhodamine B assay; conditions: HCT-116, 48 h; how it was run: as §2
OVCAR-4 = assay: Anticancer activity against human OVCAR4 cells after 48 hrs by sulforhodamine B assay; conditions: OVCAR-4, 48 h; how it was run: as §2
COLO 205 = assay: Anticancer activity against human COLO205 cells after 48 hrs by sulforhodamine B assay; conditions: COLO 205, 48 h; how it was run: as §2
DU-145 = assay: Anticancer activity against human DU145 cells after 48 hrs by sulforhodamine B assay; conditions: DU-145, 48 h; how it was run: as §2
SN12C = assay: Anticancer activity against human SN12C cells after 48 hrs by sulforhodamine B assay; how it was run: as §1
NCI-H522 = assay: Anticancer activity against human NCI-H522 cells after 48 hrs by sulforhodamine B assay; conditions: NCI-H522, 48 h; how it was run: as §2
SNB-75 = assay: Anticancer activity against human SNB75 cells after 48 hrs by sulforhodamine B assay; conditions: SNB-75, 48 h; how it was run: as §1
NCI/ADR-RES = assay: Anticancer activity against human NCI/ADR-RES cells after 48 hrs by sulforhodamine B assay; how it was run: as §2
IGROV-1 = assay: Anticancer activity against human IGROV1 cells after 48 hrs by sulforhodamine B assay; conditions: IGROV-1, 48 h; how it was run: as §2
OVCAR-5 = assay: Anticancer activity against human OVCAR5 cells after 48 hrs by sulforhodamine B assay; conditions: OVCAR-5, 48 h; how it was run: as §2
KM12 = assay: Anticancer activity against human KM12 cells after 48 hrs by sulforhodamine B assay; conditions: KM12, 48 h; how it was run: as §2
UACC-62 = assay: Anticancer activity against human UACC62 cells after 48 hrs by sulforhodamine B assay; conditions: UACC-62, 48 h; how it was run: as §1
MCF7 = assay: Anticancer activity against human MCF7 cells after 48 hrs by sulforhodamine B assay; conditions: MCF7, 48 h; how it was run: as §2
Malme-3M = assay: Anticancer activity against human MALME-3M cells after 48 hrs by sulforhodamine B assay; how it was run: as §2
CAKI-1 = assay: Anticancer activity against human Caki1 cells after 48 hrs by sulforhodamine B assay; conditions: CAKI-1, 48 h; how it was run: as §2
PC-3 = assay: Anticancer activity against human PC3 cells after 48 hrs by sulforhodamine B assay; conditions: PC-3, 48 h; how it was run: as §2
UACC-257 = assay: Anticancer activity against human UACC257 cells after 48 hrs by sulforhodamine B assay; conditions: UACC-257, 48 h; how it was run: as §1
OVCAR-8 = assay: Anticancer activity against human OVCAR8 cells after 48 hrs by sulforhodamine B assay; conditions: OVCAR-8, 48 h; how it was run: as §2
HT-29 = assay: Anticancer activity against human HT-29 cells after 48 hrs by sulforhodamine B assay; conditions: HT-29, 48 h; how it was run: as §2
NCI-H460 = assay: Anticancer activity against human NCI-H460 cells after 48 hrs by sulforhodamine B assay; conditions: NCI-H460, 48 h; how it was run: as §2
SK-MEL-28 = assay: Anticancer activity against human SK-MEL-28 cells after 48 hrs by sulforhodamine B assay; conditions: SK-MEL-28, 48 h; how it was run: as §2
NCI-H226 = assay: Anticancer activity against human NCI-H226 cells after 48 hrs by sulforhodamine B assay; conditions: NCI-H226, 48 h; how it was run: as §2
MDA-MB-231 = assay: Anticancer activity against human MDA-MB-231 cells after 48 hrs by sulforhodamine B assay; conditions: MDA-MB-231, 48 h; how it was run: as §2
EKVX = assay: Anticancer activity against human EKVX cells after 48 hrs by sulforhodamine B assay; how it was run: as §2
T47D = assay: Anticancer activity against human T47D cells after 48 hrs by sulforhodamine B assay; how it was run: as §1
U-251 = assay: Anticancer activity against human U251 cells after 48 hrs by sulforhodamine B assay; conditions: U-251, 48 h; how it was run: as §1
SR = assay: Anticancer activity against human SR cells after 48 hrs by sulforhodamine B assay; how it was run: as §1
OVCAR-3 = assay: Anticancer activity against human OVCAR-3 cells after 48 hrs by sulforhodamine B assay; conditions: OVCAR-3, 48 h; how it was run: as §2
SF-268 = assay: Anticancer activity against human SF268 cells after 48 hrs by sulforhodamine B assay; conditions: SF-268, 48 h; how it was run: as §2
[1] = Anticancer activity against human Hs 578T cells after 48 hrs by sulforhodamine B assay; how it was run: as §2
MDA-N = assay: Anticancer activity against human MDA-N cells after 48 hrs by sulforhodamine B assay; how it was run: as §2

## O=c1[nH]cc(F)c(=O)[nH]1 [FLUOROURACIL]
UO-31
  GI50: 1.41 µM
SF-539
  GI50: 0.0631 µM
SW-620
  GI50: 0.933 µM
MOLT-4
  GI50: 0.355 µM
MDA-MB-435
  GI50: 0.0724 µM
A498
  GI50: 0.398 µM
RXF 393
  GI50: 2.63 µM
M14
  GI50: 0.977 µM
HOP-62
  GI50: 0.398 µM
HCT-15
  GI50: 0.11 µM
K562
  GI50: 3.55 µM
A549
  GI50: 0.191 µM
SK-MEL-5
  GI50: 0.468 µM
HCT-116
  GI50: 0.229 µM
OVCAR-4
  GI50: 4.47 µM
COLO 205
  GI50: 0.158 µM
DU-145
  GI50: 0.363 µM
SN12C
  GI50: 0.501 µM
NCI-H522
  GI50: 7.24 µM
SNB-75
  GI50: 79.4 µM
NCI/ADR-RES
  GI50: 0.316 µM
IGROV-1
  GI50: 1.23 µM
OVCAR-5
  GI50: 11 µM
KM12
  GI50: 0.214 µM
UACC-62
  GI50: 0.525 µM
MCF7
  GI50: 0.0794 µM
Malme-3M
  GI50: 0.0513 µM
CAKI-1
  GI50: 0.0724 µM
PC-3
  GI50: 2.34 µM
UACC-257
  GI50: 3.55 µM
OVCAR-8
  GI50: 1.74 µM
HT-29
  GI50: 0.178 µM
NCI-H460
  GI50: 0.0562 µM
SK-MEL-28
  GI50: 1.02 µM
NCI-H226
  GI50: 55 µM
MDA-MB-231
  GI50: 6.61 µM
EKVX
  GI50: 61.7 µM
T47D
  GI50: 8.13 µM
U-251
  GI50: 0.912 µM
SR
  GI50: 0.024 µM
OVCAR-3
  GI50: 0.0158 µM
SF-268
  GI50: 1.58 µM
[1]
  GI50: 9.77 µM

## O=C(Nc1nc2ccccc2s1)NC(C(F)(F)F)C(F)(F)F
UO-31
  GI50: 3.24 µM
MDA-N
  GI50: 23.4 µM
SF-539
  GI50: 26.9 µM
SW-620
  GI50: 33.9 µM
MOLT-4
  GI50: 29.5 µM
MDA-MB-435
  GI50: 31.6 µM
A498
  GI50: 20 µM
RXF 393
  GI50: 28.2 µM
M14
  GI50: 19.1 µM
HOP-62
  GI50: 38 µM
HCT-15
  GI50: 25.7 µM
K562
  GI50: 25.1 µM
A549
  GI50: 26.9 µM
SK-MEL-5
  GI50: 15.5 µM
HCT-116
  GI50: 16.6 µM
OVCAR-4
  GI50: 28.8 µM
COLO 205
  GI50: 17.8 µM
DU-145
  GI50: 30.2 µM
SN12C
  GI50: 14.1 µM
NCI-H522
  GI50: 14.1 µM
SNB-75
  GI50: 17 µM
NCI/ADR-RES
  GI50: 27.5 µM
IGROV-1
  GI50: 38 µM
OVCAR-5
  GI50: 27.5 µM
KM12
  GI50: 29.5 µM
UACC-62
  GI50: 24.5 µM
MCF7
  GI50: 28.2 µM
Malme-3M
  GI50: 20.4 µM
CAKI-1
  GI50: 28.8 µM
PC-3
  GI50: 25.1 µM
UACC-257
  GI50: 20.4 µM
OVCAR-8
  GI50: 33.9 µM
HT-29
  GI50: 19.5 µM
NCI-H460
  GI50: 22.4 µM
SK-MEL-28
  GI50: 35.5 µM
NCI-H226
  GI50: 25.7 µM
MDA-MB-231
  GI50: 22.4 µM
EKVX
  GI50: 20.9 µM
T47D
  GI50: 17 µM
U-251
  GI50: 24.5 µM
SR
  GI50: 25.7 µM
OVCAR-3
  GI50: 18.2 µM
SF-268
  GI50: 29.5 µM
[1]
  GI50: 26.9 µM

Reference: ChEMBL document CHEMBL1155222, “Synthesis and anticancer activity of N-bis(trifluoromethyl)alkyl-N'-thiazolyl and N-bis(trifluoromethyl)alkyl-N'-benzothiazolyl ureas” (2009)
